# Reference: article PMC2888972 (Molecular cancer therapeutics, 2009)
# Read-outs that look alike come from different tables or passages of the source.
# Assays:
# [1] = test system: 786-O cancer; test: Growth inhibition assay; format: cell-based, human; conditions: for efficacy (maximum growth inhibition observed): 48 h, 1 to 12.5 µmol/L; for EC50: read-out: potency (EC50, concentration needed to induce half maximal efficacy), 48 h
# How it was run: (§1)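 Stock is 0.01 mol/L in DMSO, kept at −20°C under subdued light. Cells get 1–12.5 µmol/L or equal-volume DMSO, in triplicate, for 48 h. Growth index is mean treated OD over mean control OD, plotted against concentration. Maximal inhibition comes by nonlinear regression from plots of 2–3 independent experiments.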
# [2] = test system: HK-2 normal; test: Growth inhibition assay; format: cell-based, human; conditions: 48 h; for efficacy (maximum growth inhibition observed): 1 to 12.5 µmol/L; for EC50: read-out: potency (EC50, concentration needed to induce half maximal efficacy)
# How it was run: as §1
# [3] = test system: Caki-1 cancer; test: Growth inhibition assay; format: cell-based, human; conditions: for efficacy (maximum growth inhibition observed): 1 to 12.5 µmol/L; for EC50: read-out: potency (EC50, concentration needed to induce half maximal efficacy)
# How it was run: as §1
# [4] = test system: TA98; test: Bacterial mutation; conditions: positive control 1 µg/plate, −S9
# [5] = test system: TA100; test: Bacterial mutation; conditions: positive control 0.5 µg/plate, −S9
# [6] = test system: TA1535; test: Bacterial mutation
# [7] = test system: RTC91696 normal; test: Growth inhibition assay; format: cell-based, human; conditions: RTC91696 normal, 48 h, single experiments; for efficacy (maximum growth inhibition observed): 1 to 12.5 µmol/L; for EC50: read-out: potency (EC50, concentration needed to induce half maximal efficacy)
# [8] = test system: WP2 uvrA; test: Bacterial mutation
# [9] = positive control 0.5 µg/plate, −S9
SMILES,efficacy (maximum growth inhibition observed) [1],EC50 [1] [µM],efficacy (maximum growth inhibition observed) ([2]; HK-2 normal),EC50 ([2]; HK-2 normal) [µM],"efficacy (maximum growth inhibition observed) ([3]; Caki-1 cancer, 48 h)","EC50 ([3]; Caki-1 cancer, 48 h) [µM]",efficacy (maximum growth inhibition observed) [7],EC50 [7] [µM],also measured
COC(=O)c1cccc(NC(=S)Nc2ccc3c(c2)C(C)(C)CC(C)(C)S3)c1 [SHetD5],41.80% ± 16.91%,5.14 ± 0.7,47.97% ± 1.00%,4.96 ± 0.25,34.10% ± 1.20%,7.22 ± 0.25,,,
"O=[N+]([O-])c1ccc2c(c1)Cc1ccccc1-2 [2NF, reference compound]",,,,,,,,,"number of revertant colonies, Mean [4]: 108"
"[N-]=[N+]=[N-].[Na+] [NaAZ, reference compound]",,,,,,,,,"number of revertant colonies, Mean [5]: 511; number of revertant colonies, Mean [6, 9]: 304"
COC(=O)c1ccc(NC(=O)Nc2ccc3c(c2)C(C)(C)CC(C)(C)S3)cc1 [SHetD3],61.52% ± 1.44%,7.15 ± 0.81,26.37% ± 0.22%,6.91 ± 0.66,56.99% ± 12.12%,7.14 ± 0.22,46.27% ± 0.95%,9.42 ± 0.43,
CC1(C)CC(C)(C)c2cc(NC(=O)Nc3ccc([N+](=O)[O-])cc3)ccc2S1 [SHetC2],78.53% ± 6.11%,7.48 ± 0.34,52.67% ± 1.84%,4.47 ± 0.49,85.71% ± 4.53%,4.91 ± 0.29,52.31% ± 7.38%,7.67 ± 0.49,
COC(=O)c1ccc(NC(=S)Nc2ccc3c(c2)C(C)(C)CC(C)(C)S3)cc1 [SHetD4],44.55% ± 17.56%,5.08 ± 0.71,43.67% ± 0.44%,7.42 ± 0.2,38.67% ± 1.50%,7.56 ± 0.15,37.74% ± 6.61%,5.36 ± 0.6,
CCOC(=O)c1ccc(NC(=O)Nc2ccc3c(c2)C(C)(C)CC(C)(C)S3)cc1 [SHetA4],45.04% ± 4.80%,2.56 ± 0.34,26.35% ± 0.80%,5.19 ± 0.25,68.92% ± 6.94%,5.07 ± 0.15,39.67% ± 2.52%,7.55 ± 0.51,
"Nc1ccc2cc3ccccc3cc2c1 [2AA, reference compound]",,,,,,,,,"number of revertant colonies, Mean [8, 9]: 594; number of revertant colonies, Mean ([8]; positive control 15 µg/plate, +S9): 145; number of revertant colonies, Mean ([6]; positive control 5 µg/plate, +S9): 324"
"CC1=C(/C=C/C(C)=C/C=C/C(C)=C/C(=O)O)C(C)(C)CCC1 [t-RA, trans-retinoic acid, reference compound]",0.00% ± 1.43%,,15.81% ± 0.47%,,6.46% ± 9.40%,,,,"EC50 ([2]; Homo sapiens): 6.28 ± 2.19 µM; EC50 ([3]; Homo sapiens, CAKI-1, 48 h): 4.64 ± 1.14 µM"
